The entries come from a sample that favours hits as a whole.
PfG6PD inh = PfG6PD (Plasmodium falciparum) enzyme inhibition | PfGluPho enzyme, NADPH resazurin-diaphorase fluorescence | inhibition, % at 20 µM | hit rate 0.78% among 350,000;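 active = inhibition reaching at least a set limit at 20 µM in the primary screen, cut at about 59% in these data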;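 note: 0% = DMSO wells with substrate and 100% = DMSO wells lacking glucose-6-phosphate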
G6PDH CS = inhibits Leuconostoc G6PDH, flagging false hits in G6PDH-based assays | hit rate 0.12% among 200,000 | Purified L. mesenteroides G6PDH, diaphorase/resazurin coupled fluorescence, 45 min | inhibition, % at 5 µM
Diaph inh CS = counter-screen for diaphorase-based assays: diaphorase inhibitors and chemical oxidizers; AID 1217; inhibition, % at 20 µM; hit rate 0.69% among 190,000; diaphorase resazurin-to-resorufin fluorescence, NADH, 16 min; bacterial (C. kluyveri) enzyme, not human;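 active = primary screen inhibition at 20 µM above a set limit, cut at about 50% in these data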;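 note: plate controls were DMSO with full reaction for no effect and wells lacking NADH for full effect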
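controls = No-NADH positive control and DMSO neutral control | system = Clostridium kluyveri diaphorase enzyme | timing = reaction incubation of 16 min at room temperature | signal = resorufin fluorescence 544/590 nm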
DTT redox prof = compounds producing H2O2 with reducing agent – biochemical, NIH compound library profiling, artefact control for MLSCN library redox annotation, primary screen; DTT-dependent redox cycling H2O2, phenol red/HRP absorbance; 100% = 100 µM peroxide control, 0% = buffer; activation, % at 10 µM; hit rate 0.03% among 200,000;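 active = activation of at least 50% relative to the plate's high and low controls in the primary single-dose screen; inactive = activation below 50%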;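 note: compound incubated with DTT at 0.8 mM final as the reducing agent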
Diaphorase act = activates diaphorase or chemically reduces, flagging diaphorase assay artifacts; Diaphorase/resazurin coupled assay, resorufin fluorescence, 16 min; stronger effect = higher value; 1 = vehicle wells, 0 = NADH-free wells; AID 1229; hit rate 0.005% among 190,000; activation factor at 20 µM;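 active = diaphorase activity raised at least twofold by the compound at 20 µM; inactive = activation factor below 2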
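test system = bacterial diaphorase enzyme (C. kluyveri) | quantity = enzyme 0.07 U/mL final | reagent = NADH substrate 0.114 mM plus resazurin dye 0.1 mM, final | incubation = 16 min enzyme reaction, ambient temperature | buffer or medium = HEPES pH 7.4 buffer with MgCl2 and Tween 20 | signal = fluorescence of resorufin, 544 nm excitation, 590 nm emission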
Lmaj promast = inhibitors of Leishmania major promastigote growth. inhibition, % at 10 µM. Leishmania major promastigotes, resazurin fluorescence viability. hit rate 9% among 200,000;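 note: promastigotes grown with compound for 44 hours at 28 °C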
An asterisk follows results filed as active; x = no result shown. Cut-off read from the data, not from the text of the source, unless noted: active = inhibition above about 50%; inactive = the rest.

SMILES	PfG6PD inh	G6PDH CS	Diaph inh CS	DTT redox prof	Diaphorase act	Lmaj promast
CC(=O)c1ccc(NC(=O)c2ccc(C)c(S(=O)(=O)N3CCOCC3)c2)cc1	10	x	x	x	x	x
COc1ccccc1C1CC(c2ccccc2)=NN1S(=O)(=O)c1ccccc1 (stereo not given)	-21	x	x	x	x	x
O=C(CN1C2=NCCCN2c2ccccc21)c1ccc(Cl)cc1Cl	3	0	-2	0	1	100*
COc1ccc2[nH]c(=O)c(C(c3nnnn3CC3CCCO3)N3CCCCC3)cc2c1 (stereo not given)	13	10	18	0	0.8	-7
COc1ccc(C2c3ccc(O)cc3Oc3ncn(Cc4ccco4)c(=N)c32)cc1 (stereo not given)	18	x	x	x	x	x
Cc1ccc(/C=C2/SC(=O)NC2=S)o1	32	15	46	-2	0.5	5
COc1cc(C2CC(=O)NC3=C2C(=O)CC(C)(C)C3)cc(OC)c1O (stereo not given)	3	50*	21	0	0.8	-8
Cc1cc(N=Cc2c(O)ccc3cc(Br)ccc23)no1	9	23	64*	0	0.4	-5
Cc1cccc(N2C(=O)CC(N3CCN(Cc4ccc5c(c4)OCO5)CC3)C2=O)c1 (stereo not given)	3	14	17	1	0.8	-3
COc1cccc2sc(Nc3nnc(-c4cccs4)o3)nc12	-5	6	0	2	1	96*
C[C@H]1CN([C@@H](C)CO)C(=O)CCCn2nncc2CO[C@@H]1CN(C)S(=O)(=O)c1cccc(F)c1	18	x	x	x	x	x
Cn1c(=O)c2cc(S(=O)(=O)Nc3cc(C(=O)O)cc(C(=O)O)c3)ccc2n(C)c1=O	-13	16	10	11	0.9	-9
CC(Oc1ccccc1F)C(=O)NNC(=O)c1cccc(S(=O)(=O)N2CCN(C)CC2)c1 (stereo not given)	-17	x	x	x	x	x
O=C(COC(=O)Cc1ccc(Cl)cc1Cl)Nc1ccc(OC(F)F)cc1	24	9	19	-1	0.8	70*
COc1cc(CNC2CCCC2)cc(Cl)c1OCc1ccccc1F	11	3	-10	3	1.1	100*
CCN(CC)CCn1cnc2c([nH]c3cccc(OC)c32)c1=O	3	2	22	0	0.8	1
CCOP(=O)(OCC)c1nc(-c2cccc3ccccc23)oc1NCc1ccccc1	34	-24	29	-1	0.7	-4
CCOC(=O)C1(Cc2cccc(OC)c2)CCN(Cc2ccc(OC)c(OC)c2)CC1	9	8	6	0	0.9	91*
COC(=O)c1c(NC(=O)CN2CCC3(O)CCCCC3C2c2ccc(OC)cc2OC)sc(C)c1C (stereo not given)	38	-8	31	0	0.7	62*
CCOc1ccc2c(c1)C(=NNC(=O)c1ccncc1)c1cc(OCC)ccc1-2	39	-34	15	4	0.9	100*
Cc1cc(/C=C(/C#N)c2nc3ccccc3[nH]2)c(C)n1-c1cc(C(=O)O)cc(C(=O)O)c1	-3	7	45	1	0.6	-5
COC(=O)c1cc(-c2ccc(OC)c(OC)c2)c2c(=O)[nH]c(=O)n(C)c2n1	-13	x	x	x	x	x
Clc1ccc(-c2c[n+](Cc3ccc(Cl)c(Cl)c3)c3n2CCC3)cc1	x	-27	6	1	0.9	99*
C#CCOCCOCCOCCNc1nc(N2CCN(C(=O)CCCCCCCCCCNC(=O)[C@@H](CCC(=O)O)n3cc(CCCCCN)nn3)CC2)nc(N2CCN(C(=O)CCCCCCCCCCNC(=O)[C@H]([C@@H](C)CC)n3cc(CCCCCN)nn3)CC2)n1	8	x	x	x	x	x
O=C(Nc1ccc2c(c1)N(Cc1ccccc1)C(=O)c1ccccc1S2)NC1CC1	14	8	0	0	1	92*
SMILES	PfG6PD inh	G6PDH CS	Diaph inh CS	DTT redox prof	Diaphorase act	Lmaj promast
CCOc1ccc(NC(=O)c2ccc(-n3cccn3)nc2)cc1	-7	3	-1	0	1	-4
CCN(CC)c1ccc2cc(S(=O)(=O)c3ccc(C)cc3)c(=O)oc2c1	7	10	19	0	0.8	96*
CCCCC(c1nnnn1Cc1ccco1)N1CCN(C(=O)c2ccco2)CC1 (stereo not given)	20	2	6	0	0.9	59*
CC(C)CC1C(=O)N(Cc2cn(CCC3OCCO3)nn2)CCS(=O)(=O)N1Cc1ccc(-c2ccncc2)cc1 (stereo not given)	-1	x	x	x	x	x
COc1ccc(CCN2C(=O)NC(NC(=O)CCc3ccccc3)(C(F)(F)F)C2=O)cc1OC (stereo not given)	1	5	12	0	0.9	70*
COC(=O)c1ccc(COc2ccccc2/C=C(\C#N)C(=O)Nc2c(C)cc(C)cc2C)cc1	9	-20	21	0	0.8	100*
CCN1C(=O)c2cccc3c(S(=O)(=O)Nc4ccccc4OC)ccc1c23	-30	0	51*	1	0.5	17
O=C(COC(=O)CNC(=O)c1sc2ccccc2c1Cl)Nc1cc(Cl)cc(Cl)c1	-7	3	-3	-2	1	-7
CCc1c(C)nc2cc(-c3ccc(OC)cc3)[nH]n2c1=O	-8	-3	6	0	0.9	58*
COc1ccccc1N1CCc2c(C)nc3c(OC)cccc3c21	0	-32	40	-3	0.6	89*
CCCC(C(=O)NCc1ccco1)N(C(=O)CNS(=O)(=O)c1ccc(Cl)cc1)C1CCCC1 (stereo not given)	18	-8	24	1	0.8	67*
COc1cc(NC(=O)COC(=O)/C=C/c2c(C)nn(-c3ccc(F)cc3)c2Cl)cc(OC)c1	16	-20	17	1	0.8	64*
Cn1ncc(N=Cc2ccccc2)c1C(=O)Nc1cccc(Cl)c1	25	-41	19	3	0.8	-4
CCN1CCN(c2cc(C)c3cc(NC(=O)c4cccnc4Cl)ccc3n2)CC1	1	4	-13	-8	1.1	99*
C[C@@H]1CN([C@H](C)CO)C(=O)CCCn2cc(nn2)CO[C@H]1CN(C)S(=O)(=O)c1ccc(C#N)cc1	1	x	x	x	x	x
O=C(CN1CCN(c2ccc(F)cc2)CC1)Nc1ccc2c(c1)OCCO2	-2	x	x	x	x	x
OC(COc1ccccc1)CN1CCN(CC(O)COc2ccccc2)CC1 (stereo not given)	24	4	-1	-2	1	87*
Cc1c(OCC(=O)NCCCN2CCOCC2)ccc2c1oc(=O)c1ccccc12	-11	x	x	x	x	x
CCOc1ccc2c(c1)C(C)=CC(C)(C)N2C(=O)Nc1ccccc1	78*	18	48	-1	0.5	50*
COc1ccc(CNC2CCSc3ccccc32)cc1OC (stereo not given)	3	x	x	x	x	x
CC(=O)N1CCN(c2ccc(NC(=O)c3ccccc3Cl)cc2)CC1	18	x	x	x	x	x
CCC1CCCCN1c1nc(-c2ccncc2)nc2ccccc12 (stereo not given)	-23	4	44	0	0.6	95*
CN(C)CC#CCOC(c1ccccc1)c1ccccc1	4	9	-11	-1	1.1	99*
COc1cccc(/C=N/n2c(-c3n[nH]c4c3CCC4)n[nH]c2=S)c1O	43	28	58*	0	0.4	-9

Source: PubChem
